Assay [1] addresses Kynurenine 3-monooxygenase (Rattus norvegicus) (UniProt O88867). Briefly: Inhibition of Kynurenine-3-hydroxylase enzyme isolated from the rat liver at 10 uM.
For assay [2], the target named is Kynurenine 3-monooxygenase (Rattus norvegicus, UniProt O88867). Briefly: Inhibition of Kynurenine-3-hydroxylase enzyme isolated from the rat liver. Put shortly:
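Enzyme source: P2 mitochondrial pellet from rat liver, resuspended in 0.32 M sucrose. Activity measured as ³HOH release from 3-[³H]-L-kynurenine at its K_m concentration, 37 °C, under conditions linear with time and enzyme protein. Five inhibitor concentrations tested. IC50 taken as the mean of at least 2 experiments run in duplicate, with variation <20%.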

Here are results for 54 compounds from ChEMBL document CHEMBL1133168, “Synthesis and SAR of 4-aryl-2-hydroxy-4-oxobut-2-enoic acids and esters and 2-amino-4-aryl-4-oxobut-2-enoic acids and esters: potent inhibitors of kynurenine-3-hydroxylase as potential neuroprotective agents” (J Med Chem, 2000).

What is called inhibition is the percentage by which the read-out fell short of the control. A high value points to a response far below the control. Usually IC50 stands for the concentration needed to halve the response being measured.

The structures appear in SMILES notation.

Kynurenine 3-monooxygenase (Rattus norvegicus), sequence (O88867 whole entry, looked up): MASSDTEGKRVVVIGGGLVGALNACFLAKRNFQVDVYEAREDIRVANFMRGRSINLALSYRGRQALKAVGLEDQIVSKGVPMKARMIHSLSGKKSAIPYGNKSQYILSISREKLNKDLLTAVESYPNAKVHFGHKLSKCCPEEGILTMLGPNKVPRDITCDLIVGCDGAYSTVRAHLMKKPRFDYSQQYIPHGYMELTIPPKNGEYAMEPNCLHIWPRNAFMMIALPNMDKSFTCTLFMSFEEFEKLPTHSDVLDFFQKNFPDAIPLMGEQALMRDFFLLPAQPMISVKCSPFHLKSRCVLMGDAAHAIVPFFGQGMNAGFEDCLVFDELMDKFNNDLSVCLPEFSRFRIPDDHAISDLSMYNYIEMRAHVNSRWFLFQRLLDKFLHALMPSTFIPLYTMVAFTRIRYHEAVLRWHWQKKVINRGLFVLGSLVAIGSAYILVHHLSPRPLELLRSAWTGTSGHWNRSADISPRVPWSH
Kynurenine 3-monooxygenase, sequence (O88867 whole entry): as the sequence (O88867 whole entry, looked up) above

Compound `O=C(O)C(=O)/C=C(\O)c1cccc(Cl)c1Cl` registered an inhibition in assay [1] of 33%. On to `N/C(=C\C(=O)c1ccc(F)c(Cl)c1)C(=O)O`, for which the IC50 in assay [2] is 820 nM. Turning to `COC(=O)C(=O)/C=C(\O)c1ccccc1Cl`, in assay [1], the inhibition is 31%. Still for that read-out and setting: for `COC(=O)C(=O)/C=C(\O)c1ccc(F)cc1` the value was 22%.

`COC(=O)C(=O)/C=C(\O)c1ccc(Cl)c(Cl)c1` returned an IC50 in assay [2] of 1900 nM.

As for `COC(=O)C(=O)/C=C(\O)c1ccccc1[N+](=O)[O-]`, the inhibition in assay [1] worked out at 1%. Still for that read-out and setting: as for `O=C(O)C(=O)/C=C(\O)c1ccccc1`, the figure is 0%. In assay [2], `COC(=O)C(=N)/C=C(\O)c1ccc(F)c(F)c1` showed an IC50 of 3600 nM. This lies in the single-digit micromolar range. In the case of `COC(=O)C(=N)/C=C(\O)c1ccc(F)cc1`, the inhibition in assay [1] came out at 1%. On the same count and under the same terms, as for `COC(=O)C(=N)/C=C(\O)c1ccccc1Cl`, the figure is 31%.

Compound `O=C(O)C(=O)/C=C(\O)c1cccc(F)c1` gave an IC50 in assay [2] of 580 nM. For the compound `N/C(=C\C(=O)c1ccc(Cl)cc1)C(=O)O`, the inhibition in assay [1] came out at 33%.

In the case of `COC(=O)C(=N)/C=C(\O)c1cccc(F)c1`, the inhibition in assay [1] was 0%. For `COC(=O)C(=N)/C=C(\O)c1cccc(Cl)c1`, half-maximal inhibition in assay [2] (IC50) was put at 7900 nM. `COC(=O)C(=O)/C=C(/O)c1ccc(C)cc1` came in with an inhibition in assay [1] of 12%. In the case of `O=C(O)C(=O)/C=C(\O)c1ccc(F)c(F)c1`, in assay [2], the IC50 is 120 nM. Consider `COC(=O)C(=N)/C=C(\O)c1ccccc1`, for which the inhibition in assay [1] came out at 3%. The compound `N/C(=C\C(=O)c1ccc(Cl)c(Cl)c1)C(=O)O` displayed an IC50 in assay [2] of 1000 nM.

Consider `COC(=O)C(=N)/C=C(\O)c1ccc(F)c(Cl)c1`, for which the inhibition in assay [1] is 4%. `COC(=O)C(=O)/C=C(\O)c1cccc(F)c1F` registered an IC50 in assay [2] of 8100 nM.

`COC(=O)C(=O)/C=C(\O)c1cccc(F)c1`: in assay [2], half-maximal inhibition (IC50) was put at 1600 nM. This IC50 is about 5.1-fold lower than that of the compound before. On to `N/C(=C\C(=O)c1cccc(Cl)c1Cl)C(=O)O`, for which the inhibition in assay [1] was determined as 32%. On the same count and under the same terms, as for `COC(=O)C(=N)/C=C(\O)c1ccc(Cl)c(Cl)c1`, the figure is 37%; as for `COC(=O)C(=N)/C=C(\O)c1ccc(C)cc1`, 4%; as for `O=C(O)C(=O)/C=C(\O)c1ccccc1Cl`, 33%.

`N/C(=C\C(=O)c1ccc(F)cc1)C(=O)O` had an inhibition in assay [1] of 41%. `COC(=O)C(=O)/C=C(\O)c1ccc(F)c(F)c1` yielded an IC50 in assay [2] of 3300 nM.

Compound `NC(CC(=O)c1cccc([N+](=O)[O-])c1)C(=O)O` (racemic) returned a 50% inhibitory concentration (IC50) in assay [2] of 8000 nM. `COC(=O)C(=O)/C=C(\O)c1ccccc1` displayed an inhibition in assay [1] of 23%.

Consider `Cc1cc(/C(O)=C/C(=O)C(=O)O)ccc1Cl`, for which, in assay [2], inhibition was half-maximal at 1700 nM (IC50). In the case of `COC(=O)C(=N)/C=C(\O)c1ccc(Br)cc1`, in assay [1], the inhibition came to 0%.

Consider `COC(=O)C(=N)/C=C(\O)c1ccc(Cl)cc1`, for which, in assay [1], the inhibition is 13%.

In turn, `COC(=O)C(=O)/C=C(\O)c1cccc(Cl)c1` came in with an IC50 in assay [2] of 1900 nM. `N/C(=C\C(=O)c1ccccc1)C(=O)O`: the inhibition in assay [1] came out at 17%. `O=C(O)C(=O)/C=C(\O)c1ccc(Cl)cc1` came in with an IC50 in assay [2] of 3000 nM.

`COC(=O)C(=O)/C=C(\O)c1cccc(Cl)c1Cl` had an inhibition in assay [1] of 14%.

Take `COC(=O)C(=N)/C=C(\O)c1cccc(Cl)c1Cl`: the inhibition in assay [1] worked out at 33%. `O=C(O)C(=O)/C=C(\O)c1cccc(Cl)c1` yielded an IC50 in assay [2] of 320 nM. As to `O=C(O)C(=O)/C=C(\O)c1cccc(Br)c1`, 1700 nM corresponded to half-maximal inhibition in assay [2] (IC50).

In assay [2], `N[C@@H](CC(=O)c1cccc([N+](=O)[O-])c1)C(=O)O` registered an IC50 of 4000 nM.

Regarding `COC(=O)C(=O)/C=C(\O)c1ccc(Cl)c(C)c1`, the IC50 in assay [2] was determined as 4900 nM. Same read-out and setting: as for `O=C(O)C(=O)/C=C(\O)c1ccc(Cl)c([N+](=O)[O-])c1`, the figure is 2000 nM. `COC(=O)C(=N)/C=C(\O)c1ccc(Cl)c(C)c1` had an inhibition in assay [1] of 0%. Same read-out and setting: for `COC(=O)C(=O)/C=C(\O)c1ccc(Cl)cc1` the value was 38%. For `N/C(=C\C(=O)c1cccc(Cl)c1)C(=O)O`, half-maximal inhibition in assay [2] (IC50) required 2400 nM. Compound `COC(=O)C(=N)/C=C(\O)c1cccc(Br)c1` returned an inhibition in assay [1] of 0%. Take `COC(=O)C(=O)/C=C(\O)c1ccc(Br)cc1`: the IC50 in assay [2] was 1900 nM. In assay [1], `O=C(O)C(=O)/C=C(\O)c1ccccc1[N+](=O)[O-]` had an inhibition of 24%. In assay [2], `COC(=O)C(=O)/C=C(\O)c1ccc(Cl)c([N+](=O)[O-])c1` came in with a 50% inhibitory concentration (IC50) of 11200 nM. In assay [1], `N/C(=C\C(=O)c1ccccc1Cl)C(=O)O` came in with an inhibition of 19%. In turn, `COC(=O)C(=O)/C=C(\O)c1ccc(F)c(Cl)c1` gave a concentration for half-maximal inhibition (IC50) in assay [2] of 2600 nM. On to `O=C(O)C(=O)/C=C(\O)c1ccc(F)c(Cl)c1`, for which the IC50 in assay [2] came out at 270 nM.

In turn, `N/C(=C\C(=O)c1ccc(F)c(F)c1)C(=O)O` came in with an IC50 in assay [2] of 1500 nM.

On to `COC(=O)C(=O)/C=C(\O)c1cccc(Br)c1`, for which half-maximal inhibition in assay [2] (IC50) was put at 2100 nM.
